Where two headings read alike, the source gives them in different places.
Legend:
ALK1 = ALK1 (Homo sapiens, UniProt P37023); assay: In vitro kinase reaction; format: biochemical
Method in brief: (§1)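 Radiometric filter-binding assay with purified recombinant kinase/substrate pairs. Reactions ran with ATP plus 33P-ATP (10 μM final) at 10 test compound concentrations in triplicate, in 20 mM Hepes pH 7.5, 10 mM MgCl2, 1 mM EGTA, 2 mM DTT, 1% DMSO, for 120 min at 25 °C. Products were spotted on P81 paper and washed in 0.75% phosphoric acid. Activity was expressed as % of DMSO control; IC50 came from curve fitting.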

ALK3 = ALK3 (Homo sapiens, UniProt P36894); assay: In vitro kinase reaction; format: biochemical
Method in brief: as §1

BMPR-2 = biological target: T1, BMPR-2 (Homo sapiens, UniProt Q13873); assay: In vitro kinase reaction; format: biochemical; details: 10 μM ATP, 120 minutes at 25 °C
T1 sequence (Q13873 27-1038): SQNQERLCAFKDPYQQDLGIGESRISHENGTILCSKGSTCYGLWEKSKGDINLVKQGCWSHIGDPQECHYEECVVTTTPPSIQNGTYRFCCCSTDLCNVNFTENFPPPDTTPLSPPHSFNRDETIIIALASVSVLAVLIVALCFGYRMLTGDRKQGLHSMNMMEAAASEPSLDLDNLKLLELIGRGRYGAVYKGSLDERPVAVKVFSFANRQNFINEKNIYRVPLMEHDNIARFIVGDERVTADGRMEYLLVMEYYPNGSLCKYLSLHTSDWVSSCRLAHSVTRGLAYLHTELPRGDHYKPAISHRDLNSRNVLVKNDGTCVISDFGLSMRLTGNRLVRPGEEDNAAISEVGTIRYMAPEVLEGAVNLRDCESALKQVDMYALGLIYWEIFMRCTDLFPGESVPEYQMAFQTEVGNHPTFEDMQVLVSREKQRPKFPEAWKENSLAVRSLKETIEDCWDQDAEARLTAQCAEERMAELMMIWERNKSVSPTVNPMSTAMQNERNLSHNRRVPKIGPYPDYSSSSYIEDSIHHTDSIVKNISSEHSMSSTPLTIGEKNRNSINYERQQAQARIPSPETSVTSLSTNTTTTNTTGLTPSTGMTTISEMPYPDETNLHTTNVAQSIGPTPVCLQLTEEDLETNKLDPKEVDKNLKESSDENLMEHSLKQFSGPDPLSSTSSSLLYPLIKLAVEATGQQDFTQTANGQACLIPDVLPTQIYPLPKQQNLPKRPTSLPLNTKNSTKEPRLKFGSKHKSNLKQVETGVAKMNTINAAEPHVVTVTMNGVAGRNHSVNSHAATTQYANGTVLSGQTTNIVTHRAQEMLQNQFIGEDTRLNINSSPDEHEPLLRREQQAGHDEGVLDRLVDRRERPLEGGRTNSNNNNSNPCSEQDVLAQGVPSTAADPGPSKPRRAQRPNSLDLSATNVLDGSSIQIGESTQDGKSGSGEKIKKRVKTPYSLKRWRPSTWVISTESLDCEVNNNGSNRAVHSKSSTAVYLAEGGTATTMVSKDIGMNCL
Method in brief: as §1

Id1 [1] = assay: Id1 mRNA expression by qPCR in NIH3T3 cells; format: cell-based, mouse; details: for Id1 RNA levels on serum induction: then 20% serum 0 to 120 minutes; for response of the Id1 gene to serum: data not shown
c-fos = c-fos mRNA expression by qPCR in NIH3T3 cells; format: cell-based, mouse; details: then 20% serum
Method in brief: (§2)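 NIH3T3 cells were starved overnight in 0.2% serum and pretreated 1 hour with test compound. They were then induced with 20% NCS for 0–120 min. RNA was taken up in Tri Reagent, and cDNA was made from 1 μg total RNA with random hexamers. qPCR was normalised to 18s rRNA. Values are means of three experiments ± standard deviations.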

Id3 = Id3 mRNA expression by qPCR in NIH3T3 cells; format: cell-based, mouse; details: NIH3T3, AZD0530 100 nM 1 hour, then 20% serum
Method in brief: as §2

[2] = system: plasminogen activator inhibitor-1 (PAI-1); assay: PAI-1 mRNA expression by qPCR in NIH3T3 cells; format: cell-based, mouse; details: NIH3T3, AZD0530 100 nM 1 hour, then 20% serum
Method in brief: as §2

Id1 promoter = Id1 promoter luciferase reporter assay in NIH3T3 cells; format: cell-based, mouse
c-fos promoter = c-fos promoter luciferase reporter assay in NIH3T3 cells; format: cell-based, mouse; details: NIH3T3, AZD0530 100 nM 1 hour, then 20% NCS 4 hours
Method in brief: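 NIH3T3 cells, 4 × 10^4 per well, were transfected with 100 ng c-fos promoter firefly reporter plus 100 ng SV40-Renilla control. Next day they were starved overnight in 0.2% NCS, treated 1 hour with 100 nM test compound, then induced with 20% NCS for 4 hours. Dual-luciferase assay; firefly was normalised to Renilla.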

[3] = system: constitutively active ALK1; assay: Id1 reporter activated by constitutively active ALK1 in NIH3T3 cells; format: cell-based; details: NIH3T3, Id1 −1150 reporter, AZD0530 100 nM overnight in 0.2% serum
Method in brief: (§3)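 NIH3T3 cells, 4 × 10^4 per well, received fresh 10% NCS and were then transfected with 100 ng Renilla SV40 control, 100 ng mouse Id1 −1150 firefly reporter and 25 ng constitutively active ALK. Next day they went into 0.2% serum with 100 nM test compound or DMSO overnight. Dual-luciferase readout; firefly was normalised to Renilla.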

[4] = biological target: constitutively active ALK3 (Homo sapiens, UniProt P36894, Q233D); assay: Id1 reporter activated by constitutively active ALK3 in NIH3T3 cells; format: cell-based; details: NIH3T3, Id1 −1150 reporter, AZD0530 100 nM overnight in 0.2% serum
Method in brief: as §3

HCT116 cells = assay: Proliferation of HCT116 cells; format: cell-based; details: preliminary results
Id1 [5] = details: A549 lung carcinoma cell line; cited from earlier work
Smad1/5 = details: A549 cells; cited from earlier work
Id1 [6] = details: MDA-MB-231 breast carcinoma line; cited from earlier work
phospho-Smad1/5/8 [7] = assay: Phospho-Smad1/5/8 immunoblot in NIH3T3 cells; format: cell-based, mouse; details: NIH3T3, Dorsomorphin 1μM 1 hour, then serum
phospho-Smad1/5/8 [8] = assay: Phospho-Smad1/5/8 immunoblot in HCT116 cells; format: cell-based; details: HCT116, Dorsomorphin 1 μm
Method in brief: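 HCT116 cells were starved overnight in 0.2% serum with DMSO or test compound, lysed in passive lysis buffer and cleared at 11,000 × g. Proteins were run by SDS-PAGE and blotted to nitrocellulose. Phospho-Smad1/5/8 primary (1:1000) was applied overnight at 4°C, followed by fluorescent secondary (1:10,000) and infrared imaging. Actin served as loading control.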

Id1 [9] = assay: Id1 mRNA expression by qPCR in HCT116 cells; format: cell-based; details: HCT116, Dorsomorphin 1 μm
Method in brief: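 HCT116 cells, kept in DMEM with 10% FBS at 5% CO2, were starved overnight in 0.2% serum with DMSO or test compound. RNA was isolated in Tri Reagent. cDNA was made from 1 μg total RNA with random hexamers. Id1 mRNA was quantified by qPCR normalised to 18s rRNA.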

Smad1/5/8 = assay: Total Smad1/5/8 immunoblot in NIH3T3 cells; format: cell-based, mouse; details: NIH3T3, Dorsomorphin 1μM 1 hour, then serum
Method in brief: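 Serum-starved NIH3T3 cells were treated 1 hour with DMSO or test compound, then serum-stimulated. Lysis was in passive lysis buffer, followed by SDS-PAGE (10% or 12%) and nitrocellulose transfer with 6% milk block. Phospho-specific or total primaries (1:1000) were applied overnight at 4°C, then fluorescent secondaries (1:10,000) for 1 hour at room temperature, with infrared imaging. Actin served as loading control.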

[10] = NIH3T3, AZD0530 100 nM 1 hour, then 20% NCS 4 hours

Sequence of ALK3 (P36894 24-532): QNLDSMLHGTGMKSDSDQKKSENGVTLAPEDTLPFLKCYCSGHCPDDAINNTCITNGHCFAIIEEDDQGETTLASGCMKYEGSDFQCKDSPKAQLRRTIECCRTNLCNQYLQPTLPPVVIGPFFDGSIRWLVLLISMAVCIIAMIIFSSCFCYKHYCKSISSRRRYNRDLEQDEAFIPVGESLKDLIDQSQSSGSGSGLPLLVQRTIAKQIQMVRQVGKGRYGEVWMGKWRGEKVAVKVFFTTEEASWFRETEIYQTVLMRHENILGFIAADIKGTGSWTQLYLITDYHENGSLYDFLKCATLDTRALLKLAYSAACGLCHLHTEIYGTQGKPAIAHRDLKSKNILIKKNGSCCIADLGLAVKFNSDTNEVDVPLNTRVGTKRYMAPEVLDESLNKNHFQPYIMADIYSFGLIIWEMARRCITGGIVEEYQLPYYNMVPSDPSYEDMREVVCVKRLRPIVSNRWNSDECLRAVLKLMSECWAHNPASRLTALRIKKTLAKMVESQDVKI
Sequence of constitutively active ALK3 (P36894 24-532 Q233D): as the sequence (P36894 24-532) above, with Q210D counted along it
Sequence of ALK1 (P37023 22-503): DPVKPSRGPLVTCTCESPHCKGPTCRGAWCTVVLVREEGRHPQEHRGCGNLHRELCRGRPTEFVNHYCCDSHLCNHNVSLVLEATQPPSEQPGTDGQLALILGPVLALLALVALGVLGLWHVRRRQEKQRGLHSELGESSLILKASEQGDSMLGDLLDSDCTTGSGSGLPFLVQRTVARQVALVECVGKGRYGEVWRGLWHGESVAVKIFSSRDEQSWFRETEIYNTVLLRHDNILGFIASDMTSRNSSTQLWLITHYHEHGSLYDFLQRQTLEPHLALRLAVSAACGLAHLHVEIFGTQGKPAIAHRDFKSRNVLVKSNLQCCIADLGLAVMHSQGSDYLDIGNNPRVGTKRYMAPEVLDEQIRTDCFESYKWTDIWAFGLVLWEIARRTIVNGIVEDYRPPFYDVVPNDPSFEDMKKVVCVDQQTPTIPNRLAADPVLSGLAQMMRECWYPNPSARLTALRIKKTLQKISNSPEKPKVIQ

Molecule: CN1CCN(CCOc2cc(OC3CCOCC3)c3c(Nc4c(Cl)ccc5c4OCO5)ncnc3c2)CC1 [AZD0530, saracatinib]
- IC50 (ALK1): 3 to 30 nM
- IC50 (ALK3): 3 to 30 nM
- inhibition of BMPR-2 kinase activity (BMPR-2): no inhibition
- Id1 serum induction, mRNA expression (Id1 [1]; NIH3T3, AZD0530 100 nM 1 hour, then 20% serum): complete loss
- c-fos induction by serum (mRNA) (c-fos; NIH3T3, AZD0530 100 nM 1 hour): no effect
- Id3 expression on serum induction (Id3): strongly reduced
- PAI-1 serum activation (mRNA) [2]: decrease in serum activation
- Id1 serum induction, promoter activation (−1150 Id1 reporter) (Id1 promoter; [10]): complete loss
- serum induction of the 4X BRE-SBE reporter (Id1 promoter; [10]): blocked
- serum induction of the c-fos promoter (reporter) (c-fos promoter): little effect
- activation of the Id1 promoter by constitutively active ALK1 [3]: significantly decreased
- activation of the Id1 promoter by constitutively active ALK3 [4]: significantly decreased
- proliferation of HCT116 cells (HCT116 cells): did not reduce
- Id1 expression (Id1 [5]): inhibit Id1 expression
- activation of Smad1/5 (Smad1/5): prevented activation

Molecule: O=C(NOC[C@H](O)CO)c1ccc(F)c(F)c1Nc1ccc(I)cc1F [PD0325901]
- Id1 RNA levels on serum induction (Id1 [1]; NIH3T3, PD0325901 5 μM 1 hour): unchanged
- c-fos expression on serum induction (c-fos; NIH3T3, PD0325901 5 μM 1 hour): dramatically decreased

Molecule: CC(C)(C)n1nc(-c2ccc(Cl)cc2)c2c(N)ncnc21 [PP2]
- response of the Id1 gene to serum (Id1 [1]): Neither another Src inhibitor, PP2, nor the BCR-abl inhibitor, imatinib, had any effect
- Id1 expression (Id1 [6]): inhibited Id1 expression

Molecule: O=c1cc(N2CCOCC2)oc2c(-c3ccccc3)cccc12 [LY294002]
- Id1 RNA levels on serum induction (Id1 [1]; NIH3T3, LY294002 10 μM 1 hour): unchanged
- c-fos expression on serum induction (c-fos; NIH3T3, LY294002 10 μM 1 hour): little effect

Molecule: C[C@@H]1C[C@@H]([C@H](O)CC2CC(=O)NC(=O)C2)C(=O)[C@@H](C)C1 [cycloheximide]
- BMP2 induction of Id1 in the presence of the protein synthesis inhibitor (Id1 [1]; NIH3T3, 50 μg/ml cycloheximide, BMP2 (supplemental Fig. S3)): higher

Molecule: c1cc(-c2cnn3cc(-c4ccc(OCCN5CCCCC5)cc4)cnc23)ccn1 [Dorsomorphin, dorsomorphin]
- induction of Id1 mRNA in response to serum (Id1 [1]; NIH3T3, Dorsomorphin 1 hour, then 20% NCS 1 hour): strongly inhibited
- phosphorylation of Smad1/5/8 (phospho-Smad1/5/8 [7]): inhibits the phosphorylation
- phospho-Smad1/5/8 levels (phospho-Smad1/5/8 [8]): inhibition
- Id1 expression (mRNA) (Id1 [9]): inhibition
- total level of Smad1/5/8 (Smad1/5/8): unchanged

Molecule: Cc1ccc(NC(=O)c2ccc(CN3CCN(C)CC3)cc2)cc1Nc1nccc(-c2cccnc2)n1 [imatinib]
- response of the Id1 gene to serum (Id1 [1]): Neither another Src inhibitor, PP2, nor the BCR-abl inhibitor, imatinib, had any effect

B1: Noggin: BMP antagonist noggin (protein, UniProt Q13253 28-232, looked up)
Noggin: QHYLHIRPAPSDNLPLVDLIEHPDPIFDPKEKDLNETLLRSLLGGHYDPGFMATSPPEDRPGGGGGAAGGAEDLAELDQLLRQRPSGAMPSEIKGLEFSEGLAQGKKQRLSKKLRRKLQMWLWSQTFCPVLYAWNDLGSRFWPRYVKVGSCFSKRSCSVPEGMVCKPSKSVHLTVLRWRCQRRGGQRCGWIPIQYPIISECKCSC
- serum induction of Id1 mRNA (Id1 [1]; NIH3T3, 100 ng/ml noggin during serum-starvation, 20% serum): abolished serum induction
- serum activation of the Id1 promoter (reporter assay) (Id1 promoter; NIH3T3, mId1 −1150 reporter, noggin during serum-starvation, 20% serum): abolished serum activation

Source: PMC3786144 (Biochimica et biophysica acta, 2013)
